Measured values taken from publication PMC12238405 (Communications Biology, 2025).
“Also recorded” adds a separate entry of the source. Like-named read-outs stand apart in the source and are kept apart here.

How the values were obtained:
THP-1 cells = assay: Macrophage; assay type: cell-based, human; conditions: vs L. donovani DD8 intracellular amastigotes
[1] = system: L. donovani MHOM/IN/80/DD8 intracellular amastigotes; assay: L. donovani MHOM/IN/80/DD8 intracellular amastigote assay; assay type: cell-based, Leishmania donovani; conditions: for IC50: Leishmania donovani, THP-1, 96 h, read-out: IC50 (µM) [mean ± SD]
Outline: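 THP-1 cells: 12,500/well, 25 ng/mL PMA, 24 h at 37 °C. PMA washed off; cells rested 48 h. Infected with metacyclic promastigotes from 7-day culture (host:parasite 1:2.5) for 24 h, then free parasites washed off. Test compound 80–0.004 μM (0.4% DMSO), 96 h. PFA fixation, SYBR green/CellMask stain. Infected cells normalized to 1 μM amphotericin B and 0.4% DMSO. Sigmoidal IC50, two independent experiments.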

[2] = system: Leishmania donovani promastigotes; conditions: cited from earlier work
[3] = system: L. donovani DD8 promastigotes; assay: Determination of the cidal action of compounds; assay type: cell-based, Leishmania donovani; conditions: after 24 h incubation
Outline: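 DD8 promastigotes from two cultures in separate M199 media (N = 2) seeded at 5 × 10^5 parasites/mL. Test compound added; cell numbers counted at each time point. Absence of cells at a concentration was scored as cidal.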

[4] = system: L. donovani DD8 promastigotes; assay: Selection of resistant parasites under increasing drug pressure; assay type: cell-based, Leishmania donovani
Outline: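 DD8 promastigotes were cultured under gradually increasing concentrations of each drug, starting at a sublethal level, to select resistant strains. Resistance was confirmed with the promastigote viability assay.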

HEK-293 cells = assay: HEK-293 resazurin viability assay; assay type: cell-based, human; conditions: vs L. donovani DD8 intracellular amastigotes, 96 h incubation
[5] = system: amphotericin B resistant L. donovani DD8 promastigotes; assay: Activity on amphotericin B resistant parasites, promastigote assay; assay type: cell-based, Leishmania donovani
Outline: (§1)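 Resistant DD8 promastigote lines were raised by culture under gradually increasing drug concentrations, starting sublethal. Resistant clones were then tested alongside the wild-type strain in the resazurin promastigote viability assay.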

[6] = system: amphotericin B resistant L. donovani DD8 intracellular amastigotes; assay: Activity on amphotericin B resistant parasites, intracellular amastigote assay; assay type: cell-based, Leishmania donovani
Outline: (§2)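 Drug-selected resistant DD8 promastigotes were used to infect PMA-differentiated THP-1 cells. Test compound activity was assessed in the intracellular amastigote assay and compared with the wild-type strain.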

[7] = system: L. donovani MHOM/SD/62/1S-CL2D, LdBOB intracellular amastigotes; assay: L. donovani MHOM/SD/62/1S-CL2D, LdBOB intracellular amastigote assay; assay type: cell-based, Leishmania donovani; conditions: for IC50: Leishmania donovani, 72 h, read-out: IC50 (µM) [mean ± SD]; for fold difference in activity between L. donovani DD8 and LdBOB: intracellular amastigote 72 h assay; for Selectivity THP-1 cells: vs L. donovani LdBOB intracellular amastigotes, 72 h incubation
[8] = Distribution coefficient estimation using chromatography; assay type: physicochemical; conditions: pH 7.4
Outline: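 LogD estimated at pH 7.4 by gradient HPLC, correlating retention against standards of known partition coefficient.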

[9] = system: L. infantum chagasi (MHOM/BR/1972/BH46); assay: In vivo L. infantum chagasi chronic hamster model, parasite load by qPCR; design: species or system golden hamsters (Mesocricetus auratus); conditions: for average number of amastigotes in the liver / average number of amastigotes in the spleen: group average
[10] = system: L. infantum chagasi (MHOM/BR/1972/BH46); assay: Histopathological analysis of hamster liver and spleen; assay type: in vivo, golden hamsters (Mesocricetus auratus); conditions: infected hamsters, 10 mg/kg/day oral
[11] = system: L. donovani DD8 promastigotes; assay: Time to kill assay; assay type: cell-based; conditions: Leishmania donovani, read-out: IC50, time to kill, promastigotes
Outline: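 Time-kill: DD8 promastigotes exposed to test compound for 24, 48, 72 or 96 h in the promastigote viability assay. 14-point concentration series from 40 µM top; IC50 calculated at each exposure time.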

[12] = system: cytokines IL-10, IL-4, TGFβ, IFN-γ, IL-17 and TNFα; assay: Relative expression of cytokines by qPCR in hamster spleen and liver; assay type: in vivo, golden hamsters (Mesocricetus auratus); conditions: for TGF-β expression: compared to untreated (UTG)
Outline: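 Hamsters in chronic infection (~60 days) treated 10 consecutive days: vehicle (0.5% carboxymethyl cellulose, oral), GLU 50 mg/kg/day ip, or test compound. Spleen/liver RNA reverse-transcribed; TaqMan qPCR normalized to hamster microglobulin at equal cDNA input; water as negative control. Cycling: 50 °C 2 min, 95 °C 10 min, 40 × (95 °C 15 s, 60 °C 1 min).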

[13] = system: miltefosine resistant L. donovani DD8 promastigotes; assay: Activity on miltefosine resistant parasites, promastigote assay; assay type: cell-based, Leishmania donovani
Outline: as §1

[14] = system: miltefosine resistant L. donovani DD8 intracellular amastigotes; assay: Activity on miltefosine resistant parasites, intracellular amastigote assay; assay type: cell-based, Leishmania donovani
Outline: as §2

[15] = system: L. donovani DD8 intracellular amastigotes; assay: Time to kill assay; assay type: cell-based; conditions: Leishmania donovani, 24 h, read-out: IC50, time to kill, intracellular amastigotes
Outline: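 Intracellular L. donovani amastigotes were exposed to test compound for 24, 48 or 72 h, with amphotericin B and miltefosine as reference drugs. A 14-point concentration–response series started at 40 µM, and an IC50 was derived for each exposure time. Other conditions followed the paper's intracellular amastigote assay.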

[16] = system: L. tropica, L. aethiopica, L. mexicana, L. panamensis and L. donovani; conditions: read-out: EC50 values obtained for miltefosine; varied between species; cited from earlier work
L. donovani = conditions: read-out: mean IC50; L. donovani DD8; cited from earlier work
[17] = BZ1, BZ1-I 10 mg/kg/day oral, GLU 50 mg/kg/day i.p.
[18] = BZ1, BZ1-I 10 mg/kg/day oral, GLU 50 mg/kg/day i.p., 10 days
[19] = L. donovani DD8 intracellular amastigote assay (96 h)

Row | Molecule | Selectivity THP-1 cells (THP-1 cells; 96 h incubation) | IC50 [1] [µM] | concentration at which no viable promastigotes were observed [3] [µM] | concentration withstood by resistant clones ([4]; after 428 days) [µM] | Selectivity HEK-293 cells (HEK-293 cells) | activity against amphotericin B resistant strain compared to wild-type [5] | activity against amphotericin B resistant strain compared to wild-type [6] | Selectivity THP-1 cells (THP-1 cells; 72 h incubation) | IC50 [7] [µM] | fold difference in activity between L. donovani DD8 and LdBOB [7] [fold] | Selectivity THP-1 cells [7] | parasite burden reduction in spleen [9, 17] [%] | average number of amastigotes in the liver [9, 18] [g⁻¹] | average number of amastigotes in the spleen [9, 18] [g⁻¹] | histopathological findings, liver [10] | histopathological findings, spleen [10] | IC50 ([11]; 24 h) [nM] | IC50 ([11]; 48 h) [nM] | TGF-β expression [12] | activity against miltefosine resistant strain compared to wild-type [13] | also measured
1 | C[C@@H]1[C@H](O)[C@@H](C)/C=C/C=C/C=C/C=C/C=C/C=C/C=C/[C@H](O[C@@H]2O[C@H](C)[C@@H](O)[C@H](N)[C@@H]2O)C[C@@H]2O[C@](O)(C[C@@H](O)C[C@@H](O)[C@H](O)CC[C@@H](O)C[C@@H](O)CC(=O)O[C@H]1C)C[C@H](O)[C@H]2C(=O)O [Amphotericin B, reference compound] | 10.24 | 0.2 ± 0.02 | 0.33 | 0.42 | – | – | – | – | – | – | – | – | – | – | – | – | – | – | – | – | resistance generated [2]: 20 fold
2 | CCOc1ccc(Nc2c3c(nc4ccccc24)CCC3)cc1 [BZ1, N-(4-Ethoxyphenyl)-2,3-dihydro-1H-cyclopenta[b]quinolin-9-amine] | >33.89 | 0.59 ± 0.13 | 6.66 | 11 | > 33 | no significant difference | no significant difference | >25.64 | 4.4 ± 0.12 | 5 | >11.76 | 98.56 | 3020 | 25400 | inflammatory nodules in the hepatic parenchyma, lymph histiocytic inflammatory infiltrate in the portal space forming nodules | increase of macrophages in the red pulp forming nodular aggregates and granulomas | 4310 ± 220 | 2370 ± 740 | significantly downregulated; also recorded: decreased expression of TGF-β | no significant difference | chromatographic logD [8]: 5; in vivo toxicity in the hamster VL model ([9]; 10 mg/kg/day oral, 10 days): does not exhibit in vivo toxicity; fold greater activity than miltefosine [1, 19]: 5 fold; fold lower in vitro activity than amphotericin B [1, 19]: ~ 3 fold; TNF-α expression ([12]; compared to GLU and untreated, liver and spleen samples): significant downregulation; IL-4 expression ([12]; compared to untreated, spleen and liver samples): significantly downregulated; IL-17 expression ([12]; liver samples, compared to GLU): significant downregulation; activity against miltefosine resistant strain compared to wild-type [14]: no significant difference
3 | c1ccc(Oc2ccc(Nc3c4c(nc5ccccc35)CCC4)cc2)cc1 [BZ1-I, N-(4-phenoxyphenyl)-1H,2H,3H-cyclopenta[b]quinolin-9-amine] | >49.12 | 0.4 ± 0.38 | 1.66 | – | >24.11 | no significant difference | no significant difference | >44.44 | 4.26 ± 0.24 | 10 | >11.49 | 99.95 | 120 | 162 | mild inflammatory infiltrate in the portal space and nodules in the parenchyma with the presence of giant cells | evident increase in macrophages in the red pulp with the formation of nodules | 3080 ± 1110 | 690 ± 350 | decreased expression of TGF-β | no significant difference | IC50 [15]: 4840 ± 830 nM; fold greater activity compared to the GLU treatment group ([9]; 10 mg/kg/day oral vs GLU 50 mg/kg/day i.p.): ~ 21 fold; concentration withstood by resistant clones ([4]; after 210 days): 5.5 µM; activity against miltefosine resistant strain compared to wild-type [14]: no significant difference
4 | CCCCCCCCCCCCCCCCOP(=O)([O-])OCC[N+](C)(C)C [Miltefosine, miltefosine, reference compound] | >7.87 | 2.54 ± 0.57 | 6.66 | 40 | 15.66 | – | – | – | – | – | – | – | – | – | – | – | – | – | – | – | Selectivity THP-1 cells (THP-1 cells; 96 h incubation, listed as miltefosine): 7.87; EC50 [16]: 2630 to 10600 nM
5 | NC[C@@H]1O[C@H](O[C@H]2[C@@H](O)[C@H](O[C@@H]3[C@@H](O)[C@H](N)C[C@H](N)[C@H]3O[C@H]3O[C@H](CO)[C@@H](O)[C@H](O)[C@H]3N)O[C@@H]2CO)[C@H](N)[C@@H](O)[C@@H]1O [Paromomycin] | – | – | – | – | – | – | – | – | – | – | – | – | – | – | – | – | – | – | – | – | IC50 (L. donovani): 158000 to 166000 nM
6 | Meglumine Antimoniate [reference compound] | – | – | – | – | – | – | – | – | – | – | – | 99.21 | 2530 | 12200 | – | – | – | – | – | – | parasite burden reduction in liver [9, 17]: 98.79%; INF-γ expression ([12]; spleen samples): significant difference; also recorded: increased INF-γ (Th1) expression
